Laboratory results from ChEMBL document CHEMBL4689842, “EUbOPEN Chemogenomics Library wave 1” (2021).
Several values for one entry are separate records, joined by “and”; a condition that tells them apart may be missing. Equal values may be shown once.

Tested on: U2OS
Assay: Multiplex assay against U2OS
Format: toxicity, cell-based
Settings: human
Outline: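 Cells stained live at seeding with Hoechst33342, BioTracker Green Microtubule Cytoskeleton Dye, MitoTracker Red and Annexin V Alexa Fluor 680 were imaged on a CQ1 microscope at 37°C and 5% CO2 after compound addition. Their classification by CellPathfinder machine-learning gating ran from Hoechst high-intensity objects versus normal cells, to healthy, pyknosed or fragmented nuclei among normal cells, to mitotic or apoptotic among pyknosed cells. Tubulin, mitochondrial-mass and membrane-permeability phenotypes are per cents of healthy-nucleus cells.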

[1] = 12 h, 1 µM, compound concentration 1 uM, replicate 1
[2] = 12 h, 1 µM, compound concentration 1 uM, replicate 2
[3] = 12 h, 10 µM, compound concentration 10 uM, replicate 1
[4] = 12 h, 10 µM, compound concentration 10 uM, replicate 2
[5] = 24 h, 1 µM, compound concentration 1 uM, replicate 1
[6] = 24 h, 1 µM, compound concentration 1 uM, replicate 2
[7] = 24 h, 10 µM, compound concentration 10 uM, replicate 1
[8] = 24 h, 10 µM, compound concentration 10 uM, replicate 2
[9] = 48 h, 1 µM, compound concentration 1 uM, replicate 1
[10] = 48 h, 1 µM, compound concentration 1 uM, replicate 2
[11] = 48 h, 10 µM, compound concentration 10 uM, replicate 1
[12] = 48 h, 10 µM, compound concentration 10 uM, replicate 2

Structure (SMILES): CS(=O)(=O)N1CCCC(NC(=O)[C@H](CCC2CCCCC2)NC(=O)c2ccc(CNc3ncnc4c3nnn4-c3ccccc3)cc2)C1 (some centres not stated) [SR-301]
- Population Apoptotic (%) [1]: 27% and 50% and 35%
- Population Fragmented Nuclei (%) [1]: 13% and 7%
- Population Healthy Nuclei (%) [1]: 74% and 76% and 79%
- Population Hoechst High Intensity Objects (%) [1]: 5% and 4% and 3%
- Population Membrane Permeable-Phenotype (%) [1]: 7% and 4% and 3%
- Population Mitochondria Different-Phenotype (%) [1]: 11% and 9% and 8%
- Population Mitotic Cells (%) [1]: 72% and 50% and 64%
- Population Normal (%) [1]: 94% and 95% and 96%
- Population Pyknosed Nuclei (%) [1]: 12% and 13%
- Total Cell Count [1]: 200 and 294 and 192
- Population Apoptotic (%) [2]: 25% and 63% and 33%
- Population Fragmented Nuclei (%) [2]: 14% and 11%
- Population Healthy Nuclei (%) [2]: 81% and 70% and 89%
- Population Hoechst High Intensity Objects (%) [2]: 19% and 13%
- Population Membrane Permeable-Phenotype (%) [2]: 10% and 2%
- Population Mitochondria Different-Phenotype (%) [2]: 20% and 14% and 10%
- Population Mitotic Cells (%) [2]: 75% and 36% and 66%
- Population Normal (%) [2]: 80% and 86%
- Population Tubulin-Different-Phenotype (%) [2]: 21% and 19% and 12%
- Total Cell Count [2]: 135 and 58 and 69
- Population Apoptotic (%) [3]: 81% and 62% and 53%
- Population Fragmented Nuclei (%) [3]: 21% and 23% and 11%
- Population Healthy Nuclei (%) [3]: 27% and 44% and 78%
- Population Hoechst High Intensity Objects (%) [3]: 10% and 5%
- Population Mitochondria Different-Phenotype (%) [3]: 39% and 28% and 22%
- Population Mitotic Cells (%) [3]: 18% and 37% and 46%
- Population Normal (%) [3]: 89% and 94%
- Population Tubulin-Different-Phenotype (%) [3]: 39% and 52% and 28%
- Total Cell Count [3]: 202 and 154 and 295
- Population Apoptotic (%) [4]: 80% and 75% and 41%
- Population Fragmented Nuclei (%) [4]: 39% and 27%
- Population Healthy Nuclei (%) [4]: 20% and 25% and 58%
- Population Hoechst High Intensity Objects (%) [4]: 4% and 2%
- Population Membrane Permeable-Phenotype (%) [4]: 61% and 54% and 30%
- Population Mitochondria Different-Phenotype (%) [4]: 66% and 54% and 34%
- Population Mitotic Cells (%) [4]: 20% and 25% and 58%
- Population Normal (%) [4]: 95% and 97%
- Population Pyknosed Nuclei (%) [4]: 39% and 47% and 20%
- Population Tubulin-Different-Phenotype (%) [4]: 55% and 54% and 34%
- Total Cell Count [4]: 89 and 86 and 105
- Population Apoptotic (%) [5]: 47% and 48%
- Population Fragmented Nuclei (%) [5]: 10% and 5%
- Population Healthy Nuclei (%) [5]: 82% and 75%
- Population Hoechst High Intensity Objects (%) [5]: 3% and 0%
- Population Membrane Permeable-Phenotype (%) [5]: 5% and 3% and 2%
- Population Mitochondria Different-Phenotype (%) [5]: 6% and 8%
- Population Mitotic Cells (%) [5]: 52% and 51%
- Population Normal (%) [5]: 96% and 99%
- Population Pyknosed Nuclei (%) [5]: 14% and 7%
- Total Cell Count [5]: 350 and 199 and 225
- Population Fragmented Nuclei (%) [6]: 12% and 7%
- Population Healthy Nuclei (%) [6]: 78% and 80% and 86%
- Population Membrane Permeable-Phenotype (%) [6]: 7% and 6%
- Population Mitochondria Different-Phenotype (%) [6]: 20% and 10%
- Population Mitotic Cells (%) [6]: 87% and 60% and 55%
- Population Normal (%) [6]: 80% and 95%
- Population Pyknosed Nuclei (%) [6]: 9% and 12% and 6%
- Population Tubulin-Different-Phenotype (%) [6]: 13% and 26% and 14%
- Total Cell Count [6]: 148 and 64 and 84
- Population Apoptotic (%) [7]: 96% and 87% and 65%
- Population Healthy Nuclei (%) [7]: 25% and 39% and 75%
- Population Mitochondria Different-Phenotype (%) [7]: 29% and 16% and 13%
- Population Normal (%) [7]: 89% and 92% and 96%
- Population Pyknosed Nuclei (%) [7]: 39% and 38% and 13%
- Population Tubulin-Different-Phenotype (%) [7]: 37% and 63% and 44%
- Total Cell Count [7]: 235 and 159 and 307
- Population Apoptotic (%) [8]: 91% and 94% and 89%
- Population Fragmented Nuclei (%) [8]: 25% and 32% and 19%
- Population Hoechst High Intensity Objects (%) [8]: 15% and 21% and 9%
- Population Mitotic Cells (%) [8]: 8% and 5% and 10%
- Population Normal (%) [8]: 84% and 78% and 90%
- Population Pyknosed Nuclei (%) [8]: 49% and 50% and 21%
- Total Cell Count [8]: 98 and 89 and 110
- Population Apoptotic (%) [9]: 58% and 30%
- Population Fragmented Nuclei (%) [9]: 3%
- Population Healthy Nuclei (%) [9]: 84% and 87%
- Population Hoechst High Intensity Objects (%) [9]: 1% and 0%
- Population Membrane Permeable-Phenotype (%) [9]: 2% and 1%
- Population Mitochondria Different-Phenotype (%) [9]: 9% and 7%
- Population Mitotic Cells (%) [9]: 41% and 69% and 74%
- Population Normal (%) [9]: 98% and 99%
- Population Pyknosed Nuclei (%) [9]: 7%
- Total Cell Count [9]: 208 and 559 and 312
- Population Apoptotic (%) [10]: 38% and 21% and 25%
- Population Fragmented Nuclei (%) [10]: 4% and 7% and 9%
- Population Healthy Nuclei (%) [10]: 83% and 76%
- Population Membrane Permeable-Phenotype (%) [10]: 7% and 3%
- Population Mitochondria Different-Phenotype (%) [10]: 13% and 8% and 12%
- Population Mitotic Cells (%) [10]: 61% and 78% and 75%
- Population Normal (%) [10]: 92% and 96% and 85%
- Population Pyknosed Nuclei (%) [10]: 12% and 8% and 13%
- Total Cell Count [10]: 84 and 114 and 231
- Population Apoptotic (%) [11]: 92% and 85% and 62%
- Population Mitochondria Different-Phenotype (%) [11]: 17% and 14% and 9%
- Population Normal (%) [11]: 89% and 91% and 96%
- Population Tubulin-Different-Phenotype (%) [11]: 37% and 75% and 53%
- Total Cell Count [11]: 372 and 170 and 387
- Population Apoptotic (%) [12]: 96% and 100% and 84%
- Population Fragmented Nuclei (%) [12]: 23% and 17% and 12%
- Population Healthy Nuclei (%) [12]: 38% and 68%
- Population Membrane Permeable-Phenotype (%) [12]: 85% and 44%
- Population Mitochondria Different-Phenotype (%) [12]: 81% and 74% and 35%
- Population Mitotic Cells (%) [12]: 3% and 0% and 15%
- Population Normal (%) [12]: 76% and 80% and 92%
- Population Pyknosed Nuclei (%) [12]: 38% and 30% and 19%
- Population Tubulin-Different-Phenotype (%) [12]: 81% and 82% and 30%
- Total Cell Count [12]: 84 and 107 and 142
